In ChEMBL document CHEMBL1152315, “Benzophenone derivatives from the fruits of Garcinia multiflora and their anti-inflammatory activity” (J Nat Prod, 2009):

Legend:
[1] = Antiinflammatory activity in human neutrophils assessed as inhibition of fMet-Leu-Phe/Cytochalasin B-induced superoxide anion generation treated 5 mins before fMet-Leu-Phe/Cytochalasin B challenge by spectrophotometry; type: functional, cell-based; conditions: Neutrophil
In short: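 Donor neutrophils (6 × 10^5/mL, Ca2+-free HBSS pH 7.4) were given 0.5 mg/mL ferricytochrome c and 1 mM Ca2+, held at 37 °C for 2 min, then exposed to compound (10-0.01 µg/mL) or DMSO for 5 min. Cytochalasin B (1 µg/mL) was added for 3 min, then fMLP (100 nM) for 10 min. SOD-inhibitable cytochrome c reduction was read at 550 nm (ε 21.1/mM/10 mm).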

[2] = Antiinflammatory activity in human neutrophils assessed as inhibition of fMet-Leu-Phe/Cytochalasin B-induced elastase release treated 5 mins before fMet-Leu-Phe/Cytochalasin B challenge; type: functional, cell-based; conditions: Neutrophil
In short: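 Neutrophils from venous blood of healthy adult donors (20-28 y), isolated by dextran sedimentation, Ficoll Hypaque and hypotonic erythrocyte lysis; 6 × 10^5/mL with MeO-Suc-Ala-Ala-Pro-Val-p-nitroanilide substrate (100 µM), 37 °C for 2 min, then compound for 5 min. Stimulated with fMLP (100 nM)/CB (0.5 µg/mL). Absorbance at 405 nm monitored continuously; expressed as percent of drug-free activated control.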

Compound	IC50 [1] [µM]	IC50 [2] [µM]
c1ccc2c(c1)[I+]c1ccccc1-2 [DIPHENYLENEIODONIUM]	1.7	–
O=S(=O)(F)Cc1ccccc1 [PHENYLMETHYLSULFONYLFLUORIDE]	–	204
COc1cc2ccc(=O)oc2c(OC)c1OC [FRAXIDIN METHYL ETHER]	> 30	> 30
CC[C@H](CC[C@@H](C)[C@H]1CC[C@H]2[C@@H]3CC=C4CC(=O)CC[C@]4(C)[C@H]3CC[C@]12C)C(C)C [BETA-SITOSTENONE]	> 30	> 30
CC(C)=CC[C@H]1C[C@@]23C[C@@H](CC=C(C)C)C(C)(C)[C@@](CC=C(C)C)(C(=O)C(C(=O)c4ccccc4)=C2OC1(C)C)C3=O	0.88	1.16
CC(C)=CCC/C(C)=C/CC/C(C)=C/CC[C@]1(C)CCc2cc(O)cc(C)c2O1 [DELTA-TOCOTRIENOL]	14.8	15.1
C=C(C)[C@@H](CC=C(C)C)C[C@@]12C[C@@H](CC=C(C)C)C(C)(C)[C@]3(C=CC(C)(C)OC3=C(C(=O)c3cccc(O)c3)C1=O)C2=O [13-HYDROXYGARCIMULTIFLORONE B]	0.4	0.86

Results, then the compound that gave them:

IC50 [1] [µM]	IC50 [2] [µM]	Compound
0.11	0.14	C=C(C)[C@@H](CC=C(C)C)C[C@@]12C[C@@H](CC=C(C)C)C(C)(C)[C@]3(C=CC(C)(C)OC3=C(C(=O)c3ccccc3)C1=O)C2=O [GARCIMULTIFLORONE B]
5.58	4.65	CC(C)=CCC1=C2OC(C)(C)[C@@H](CC=C(C)C)C[C@@]23C[C@@H](CC=C(C)C)C(C)(C)[C@@](C(=O)c2ccccc2)(C1=O)C3=O [GARCIMULTIFLORONE A]
> 30	> 30	COc1cc2ccc(=O)oc2cc1OC [SCOPARONE]
7.21	12.1	C=C(C)[C@@H](CC=C(C)C)C[C@@]12C[C@H]3C[C@@H](C(C)(C)O)[C@](C(=O)c4ccccc4)(C1=O)C(=O)[C@@](CC(O)C(C)(C)O)(C2=O)C3(C)C (some centres not stated) [GARCIMULTIFLORONE C]
> 30	> 30	CC(C)=CCC/C(C)=C/CC/C(C)=C/CC/C=C(\C)CC/C=C(\C)CCC=C(C)C [SQUALENE]
